Source: PubChem
APJ antagonist = antagonists of human apelin receptor APJ, primary screen, CHO-K1 cells, beta-arrestin complementation, luminescence | P35414 | inhibition, % at 20 µM | 330,000 tested, 0.32% active | AID 2521, 2010;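 active = inhibition above about 40% at 20 µM, limit read from the data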;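 also: cells challenged with 10 nM apelin-13 agonist together with compound; plate controls were apelin-13 plus DMSO wells for no effect and DMSO wells lacking apelin-13 for full effect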
CXCR6 inh = CXCR6 receptor inhibitors, primary screen, cell-based, beta-arrestin, luminescence, CHO-K1 PathHunter, 1536-well | inhibition, % at 20 µM | 360,000 tested, 0.36% active | AID 602244, 2012; in the data active = inhibition above about 34%, passing the limit was not always enough;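 also: antagonist mode with CXCL16 agonist at 10 nM final; 0% = 10 nM CXCL16 with DMSO and 100% = unstimulated wells without agonist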
Target sequence (O00574 whole entry, looked up): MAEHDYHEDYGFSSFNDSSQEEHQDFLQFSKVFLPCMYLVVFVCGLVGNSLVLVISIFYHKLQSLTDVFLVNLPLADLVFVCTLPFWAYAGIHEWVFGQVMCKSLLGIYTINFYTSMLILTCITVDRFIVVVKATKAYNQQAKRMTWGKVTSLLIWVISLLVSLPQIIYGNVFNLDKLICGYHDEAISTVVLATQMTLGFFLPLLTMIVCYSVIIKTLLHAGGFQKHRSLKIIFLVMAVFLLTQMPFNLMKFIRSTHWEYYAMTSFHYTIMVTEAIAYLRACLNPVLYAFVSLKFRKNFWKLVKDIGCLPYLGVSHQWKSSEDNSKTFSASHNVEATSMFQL
APOBEC3G inh = APOBEC3G DNA deaminase inhibitors, primary screen, biochemical, fluorescence, single-stranded DNA substrate, uHTS. DNA dC->dU-editing enzyme APOBEC-3G (Homo sapiens), Q9HC16. recombinant A3G, ssDNA deamination FAM/TAMRA fluorescence. inhibition, % at 20 µM. 330,000 tested, 0.28% active. AID 493012, 2011;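 active = inhibition of at least 40% at 20 µM, with no more than 30% in the related APOBEC3A deaminase screen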;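 also: plate controls were DMSO wells with A3G for no effect and wells lacking A3G enzyme for full effect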
A3A deaminase = APOBEC3A ssDNA deaminase inhibitors, primary screen, selectivity assay for APOBEC3G inhibitor project, biochemical, FAM/TAMRA oligo cleavage fluorescence; DNA dC->dU-editing enzyme APOBEC-3A (Homo sapiens), P31941; recombinant A3A, FAM/TAMRA ssDNA deamination fluorescence; inhibition, % at 20 µM; 330,000 tested, 0.41% active;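 active = at least 40% inhibition at 20 µM here, with at most 30% in a related deaminase screen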;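 also: plate controls were A3A with DMSO for no effect and wells lacking A3A enzyme for full effect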
Target sequence (P31941 whole entry, looked up): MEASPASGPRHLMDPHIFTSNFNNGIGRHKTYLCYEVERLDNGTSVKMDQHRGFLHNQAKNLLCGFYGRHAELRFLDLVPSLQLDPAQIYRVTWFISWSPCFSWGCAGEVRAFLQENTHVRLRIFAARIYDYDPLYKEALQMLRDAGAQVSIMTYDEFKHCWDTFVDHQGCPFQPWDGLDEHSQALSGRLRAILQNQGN
CCR6 antag = CCR6 receptor antagonists, primary screen, cell-based, CHO-K1, luminescence, beta-arrestin, uHTS | CHO-K1 CCR6 PathHunter beta-arrestin, CCL20-stimulated | inhibition, % at 20 µM | C-C chemokine receptor type 6 (Homo sapiens), P51684 | 340,000 tested, 0.49% active;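 active = compounds whose inhibition of the agonist-driven luminescence signal at 20 µM reaches about 50%, limit read from the data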;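 also: cells stimulated with CCL20 at 14 nM final; plate controls were DMSO with CCL20 for no effect and DMSO without agonist for full effect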
APJ ag = agonists of human apelin receptor APJ, primary screen, CHO-K1 cells, PathHunter beta-arrestin, luminescence; P35414; 330,000 tested, 0.11% active; activation, % at 20 µM; 0% DMSO wells, 100% apelin;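 active = activation more than six SD over the plate average, tested at 20 µM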;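 also: 0% = DMSO alone and 100% = apelin-13 at 10 nM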
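Assay system – PathHunter CHO-K1 APJ (AGTRL-1) beta-arrestin reporter cells · Compound – one dose, 20 µM compound, 1% DMSO · Timing – compound 90 min 25 °C, reagent 1 h · Measured by – luminescence from split beta-galactosidase complementation, Galacton Star/Emerald II substrate · Measure – beta-arrestin recruitment to APJ as agonist activity, luminescent signal · Benchmarks – DMSO vs Apelin-13 10 nM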
A3A conf = APOBEC3A deaminase inhibitors, retest, confirmation, selectivity assay for APOBEC3G inhibitor project, biochemical, single concentration, fluorescence readout | shares compounds with A3A deaminase | recombinant A3A, ssDNA deaminase UDG fluorescence assay | inhibition, % at 20 µM | 1,400 tested, 63% active | AID 493151, 2011;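 active = inhibition reaching a set limit, 80% of the first screen's cutoff, at 20 µM in any replicate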;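 also: plate controls were DMSO wells with A3A for no effect and wells lacking A3A enzyme for full effect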
UDG A3A counter = E. coli UDG inhibitors, confirmation, counter-screen for APOBEC3A inhibitor project, biochemical, single concentration, fluorescence, FAM/TAMRA oligo; shares compounds with A3A deaminase; UDG counterscreen, FAM/TAMRA uracil oligo fluorescence; inhibition, % at 20 µM; 1,000 tested, under 10 active; AID 504714, 2011; call rule not given here
A3G conf = APOBEC3G deaminase inhibitor retest, confirmation, biochemical, fluorescence, single-stranded DNA substrate, single concentration; shares compounds with APOBEC3G inh; recombinant A3G ssDNA deaminase, UDG/FAM-TAMRA fluorescence; AID 493152, 2011; 890 tested, 72% active; inhibition, % at 20 µM;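 active = inhibition reaching a set limit in any replicate at 20 µM, the limit being 80% of the first screen's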
UDG A3G counter = E. coli UDG inhibitors, confirmation, counter-screen for APOBEC3G inhibitor project, biochemical, single concentration, fluorescence, FAM/TAMRA oligo. shares compounds with APOBEC3G inh. UDG counterscreen. inhibition, % at 20 µM. 710 tested, under 10 active;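 active = compounds giving 40% or more inhibition at 20 µM in any one of the three replicates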;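 also: plate controls were DMSO wells with UDG and oligo for no effect and DMSO wells lacking both for full effect; inhibitors lower the FAM signal released by uracil excision and alkaline cleavage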
* hit, by the source's call; . = not tested or not shown. In the library only some 1.4% were active in any assay of this set; here they are far more common.

SMILES	APJ antagonist	CXCR6 inh	APOBEC3G inh	A3A deaminase	CCR6 antag	APJ ag	A3A conf	UDG A3A counter	others
CCOc1ccccc1N=C1SCCCN1C	33	-5	22	47*	0	-4	73*	1
COc1ccc(C(C)=O)cc1CN1CC=C(c2ccccc2)CC1	-4	3	5	56*	15	-2	33*	-2
CCN(CC)C(=O)c1ccc2c(c1)C1C(Cl)C(Sc3ccccc3[N+](=O)[O-])CC1C(C(=O)O)N2 (stereo not drawn)	25	15	34	16	26	-2	.	.
COC(=O)C1=C(c2cccc(OC)c2OC)C[C@@H]2CC[C@H]1N2C(=O)N1CCCC1	-10	-12	-4	1	2	7	.	.
O=c1[nH]c(=S)n(C2CC2)c(O)c1/C=N/Nc1cccc2ccccc12	-11	-3	55*	2	9	2	.	.	A3G conf=2
O=S(=O)(c1ccccc1)N1Cc2ccccc2-n2nncc2C1	.	3	.	.	.	.	.	.
Cc1cc(C(=O)CN2CCCC2)c(C)n1-c1ccc(F)cc1	-19	9	1	5	-3	1	.	.
Cc1ccc2c(c1)C1C[N+](C)(CC(=O)c3ccc(Cl)cc3Cl)CCC1N2C(=O)c1ccc(F)cc1 (stereo not drawn)	11	5	13	79*	6	-3	79*	-2
COc1ccc(C(c2nnnn2C2CCCCC2)N2CCC3(CC2)C(=O)NCN3c2ccccc2)cc1 (stereo not drawn)	.	4	.	.	.	.	.	.
Cn1c(NN=O)nc2ccccc21	39	25	59*	2	36	-6	.	.	A3G conf=28*;UDG A3G counter=-1
CN1C2CCC1CC(OC(=O)c1ccc(Cl)cc1)C2 (stereo not drawn)	-3	-2	-7	-5	12	-4	.	.
CN(C)CC1CCCCC1OC(=O)Cc1ccc(Cl)c([N+](=O)[O-])c1 (stereo not drawn)	11	8	15	55*	13	2	74*	1
CCC(CO)(C(=O)OC1C[N+]2(C)CCC1CC2)c1ccccc1 (stereo not drawn)	-5	-1	11	56*	-2	-4	70*	-2
COc1ccc(-n2c(C)cc(C(=O)C[N+]34CCN(CC3)CC4)c2C)cc1	8	3	10	59*	3	-2	70*	2
CCn1ccnc1CN1CCCC(C(=O)c2cc(C)c(OC)c(C)c2)C1 (stereo not drawn)	-3	4	-6	1	10	-2	.	.
C[N+]1(C)C2CCC1CC(OC(=O)c1ccccc1)C2 (stereo not drawn)	-9	-6	17	50*	9	-3	67*	1
COc1cc2c(cc1OC)-c1c(OC)c(OC)cc3c1[C@H](C2)[N+](C)(C)CC3	16	3	23	83*	2	-3	71*	-1
NS(=O)(=O)c1ccc(-c2ccc(C=C3C(=O)NC(=S)NC3=O)o2)cc1	14	.	48*	8	.	-2	.	.	A3G conf=47*
CC(C)[N+]12CCC(CC1)C(C(O)(c1ccccc1)c1ccccc1)C2 (stereo not drawn)	2	12	.	.	-5	-1	63*	.
Cc1cccc(NC(=O)CN2CCN(C(=O)COc3cccc(Br)c3)CC2)c1C	6	3	-9	-5	12	-4	.	.
CC(C(=O)c1cn(C)c2ccccc12)c1ccccc1 (stereo not drawn)	18	-2	-5	-1	2	0	.	.
CCN(CC)C(=O)c1ccc(NC(=S)NC(=O)CCc2ccccc2)cc1	9	9	-8	-6	28	-6	.	.
C[N+]1(C)C2CCC1CC(OC(=O)C(CO)c1ccccc1)C2 (stereo not drawn)	9	-3	17	68*	-7	0	74*	-4
Cc1ccc2c(c1Cl)NC(C(=O)O)C1CC(Sc3ccccc3[N+](=O)[O-])C(Cl)C21 (stereo not drawn)	0	8	25	41*	27	-2	29	.
Cc1cccc(NC(=O)N2C[C@H]3C[C@@H](C2)c2cccc(=O)n2C3)c1	2	1	-5	-3	3	-1	.	.
SMILES	APJ antagonist	CXCR6 inh	APOBEC3G inh	A3A deaminase	CCR6 antag	APJ ag	A3A conf	UDG A3A counter	others
O=c1[nH]c(=O)n(CCC2=CCCCC2)c(O)c1/C=N/Nc1ccccc1	-7	-3	22	1	-18	0	.	.
Cc1ccc2c(c1)C1CN(C)CCC1N2C(=O)c1cccs1 (stereo not drawn)	-11	2	2	-1	15	-1	.	.
C[N+]12CCC(CC1)C(C(O)(c1cccc(Cl)c1)c1cccc(Cl)c1)C2 (stereo not drawn)	0	-6	20	86*	4	-2	75*	3
NS(=O)(=O)c1ccc(-c2ccc(C=C3C(=O)NC(=O)NC3=O)o2)cc1	-10	8	15	2	9	-1	.	.
Cn1c[n+](C)cc1C(O)c1ccccc1 (stereo not drawn)	15	-4	17	60*	5	0	51*	-3
CC[N+]12CCC(CC1)C(C(O)(c1ccccc1)c1ccccc1)C2 (stereo not drawn)	-23	6	-5	0	0	-4	.	.
